From ChEMBL document CHEMBL1121837, “Synthesis and antischistosomal activity of certain pyrazolo[1,5-a]pyrimidines” (1981)

These molecules were tested on Schistosoma mansoni (assay: In vitro antischistosomal activity, minimum active concentration to cause severe damage or death of worms at 96 hr against Schistosoma mansoni).
Type: functional
Outline: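 Adult S. mansoni pairs (Puerto Rican strain, 46-day infection, recovered from mice) incubated at 37 °C, 2.0 mL medium per pair, in serumless medium with 50 µg/mL gentamycin sulfate. Compound dissolved in DMSO, final DMSO ≤1%. Worms examined by inverted microscope at intervals up to 96 h, when the final reading was taken.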

Structure (SMILES) | MAC
Cc1cc(O)n2nc(-c3ccccc3)cc2n1 | 100 µg/mL
Cc1cccc(-c2cnn3c(O)cc(C)nc23)c1 | 100 µg/mL
Cc1cccc(-c2cnn3c(O)cc(-c4ccccc4)nc23)c1 | 1 µg/mL
Cc1cc(=S)n2nccc2n1C | >100 µg/mL
Cc1cc(O)n2nc(-c3cccc(Cl)c3)cc2n1 | >100 µg/mL
COc1cc(-c2cc3nc(C)cc(S)n3n2)cc(OC)c1OC | 1 µg/mL
CCn1ccc(=S)n2nccc12 | 100 µg/mL
Cc1cc(S)n2ncc(-c3ccccc3)c2n1 | 1 µg/mL
Cn1ccc(=S)n2nc(-c3ccccc3)cc12 | 10 µg/mL
Cc1cc(S)n2nc(-c3ccccc3)cc2n1 | 1 µg/mL
CCOC(=O)c1cnn2c(S)cc(C)nc12 | 10 µg/mL
Cc1cc(O)n2ncc(-c3ccccc3)c2n1 | 100 µg/mL
Cc1cccc(-c2cnn3c(S)cc(C)nc23)c1 | 100 µg/mL
Oc1ccnc2c(-c3ccccc3)cnn12 | 100 µg/mL
COc1cc(-c2cc3nc(-c4ccccc4)cc(O)n3n2)cc(OC)c1OC | >100 µg/mL
Sc1ccnc2c(-c3ccccc3)cnn12 | 1 µg/mL
CCCn1ccc(=S)n2nc(-c3ccccc3)cc12 | 10 µg/mL
COc1cc(-c2cc3nc(C)cc(O)n3n2)cc(OC)c1OC | >100 µg/mL
Sc1ccnc2cc(-c3ccccc3)nn12 | 1 µg/mL
CCn1ccc(=O)n2nccc12 | >100 µg/mL

Structure (SMILES) | MAC
Cc1cc(S)n2ncc(-c3ccc(Cl)cc3)c2n1 | 100 µg/mL
CCOC(=O)c1cnn2c(O)cc(-c3ccccc3)nc12 | >100 µg/mL
Oc1cc(-c2ccccc2)nc2cc(-c3ccccc3)nn12 | >100 µg/mL
Cc1cc(=O)n2nccc2n1C | 100 µg/mL
Sc1ccnc2ccnn12 | 1 µg/mL
Cc1cc(S)n2nccc2n1 | 3.2 µg/mL
Oc1cc(-c2ccccc2)nc2c(-c3ccc(Cl)cc3)cnn12 | 100 µg/mL
CCCn1ccc(=O)n2nc(-c3ccccc3)cc12 | 100 µg/mL
Cn1ccc(=O)n2nccc12 | >100 µg/mL
Sc1cc(-c2ccccc2)nc2ccnn12 | 1 µg/mL
Oc1cc(-c2ccccc2)nc2c(-c3ccccc3)cnn12 | 10 µg/mL
Cn1c(-c2ccccc2)cc(=O)n2nc(-c3ccccc3)cc12 | 100 µg/mL
Cn1ccc(=S)n2nccc12 | >100 µg/mL
Oc1cc(-c2ccccc2)nc2ccnn12 | >100 µg/mL
Sc1cc(-c2ccccc2)nc2cc(-c3ccccc3)nn12 | 1 µg/mL
Cc1cccc(-c2cnn3c(S)ccnc23)c1 | 0.32 µg/mL
Cc1cccc(-c2cnn3c(O)ccnc23)c1 | 100 µg/mL
O=c1cc(-c2ccccc2)[nH]c2cc(-c3cccc(Cl)c3)nn12 | >100 µg/mL
Oc1ccnc2cc(-c3ccccc3)nn12 | >100 µg/mL
Cn1ccc(=O)n2nc(-c3ccccc3)cc12 | >100 µg/mL
